Source: ChEMBL document CHEMBL2169854, “New insight into the central benzodiazepine receptor-ligand interactions: design, synthesis, biological evaluation, and molecular modeling of 3-substituted 6-phenyl-4H-imidazo[1,5-a][1,4]benzodiazepines and related compounds” (J Med Chem, 2011)
Activity calls are given as the source filed them. The rule behind the calls is not given here.

Legend:
Bos taurus = organism: Bos taurus; experiment: Ratio of Ki for central benzodiazepine receptor in bovine cortical membrane to Ki for central benzodiazepine receptor in bovine cortical membrane in presence of 50 uM GABA; format: cell membranes
Homo sapiens = organism: Homo sapiens; experiment: Ratio of Ki for central benzodiazepine receptor in human cortical membrane to Ki for central benzodiazepine receptor in human cortical membrane in presence of 50 uM GABA; format: cell membranes
Rattus norvegicus [1] = organism: Rattus norvegicus; experiment: Partial agonist activity at central benzodiazepine receptor in Sprague-Dawley rat cerebrocortical synaptoneurosomes assessed as increase in GABA-induced [36]chloride ion flow after 10 seconds by beta liquid scintillation counting; format: functional
Outline: (§1)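 Cerebral cortex from male Sprague-Dawley rats was homogenised and filtered, and synaptoneurosomes were washed in HEPES pH 7 buffer (145 mM NaCl, 5 mM KCl, 5 mM MgCl2, 1 mM CaCl2, 10 mM glucose). Aliquots of 1.5–2 mg protein were preincubated 10 min at 30 C. Drug was added with 0.2 μCi 36Cl−, uptake was stopped at 10 s, and filter-bound radioactivity was counted by scintillation.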

[2] = target: T1, GABA-A receptor; alpha-1/beta-2/gamma-2 (Homo sapiens) (UniProt P14867+P47870+P18507); experiment: (§2) Modulation of human recombinant GABA-A alpha1beta2gamma2L receptor expressed in Xenopus laevis oocytes assessed as effect on GABA-induced chloride current at 1 uM incubated 60 seconds before addition of GABA measured after 30 seconds at holding potential -70 mV by two-microelectrode voltage clamp technique relative to control; format: cell-based; details: Oocyte
[3] = target: T1, GABA-A receptor; alpha-1/beta-2/gamma-2 (Homo sapiens); experiment: as §2, with “at 10” for “at 1”; format: cell-based; details: Oocyte
[4] = target: T2, GABA A receptor alpha-1/beta-1/gamma-2 (Homo sapiens) (UniProt P14867+P18507+P18505); experiment: as §2, with “alpha1beta1gamma2L” for “alpha1beta2gamma2L”; format: cell-based; details: Oocyte
[5] = target: T2, GABA A receptor alpha-1/beta-1/gamma-2 (Homo sapiens); experiment: as §2, with “alpha1beta1gamma2L” for “alpha1beta2gamma2L”, “10” for “1”; format: cell-based; details: Oocyte
Oocyte = experiment: as §2, with “alpha5beta2gamma2L” for “alpha1beta2gamma2L”, “10” for “1”; format: cell-based
[6] = target: T1, GABA-A receptor; alpha-1/beta-2/gamma-2 (Homo sapiens); experiment: (§3) Antagonist at human recombinant GABA-A alpha1beta2gamma2L receptor expressed in Xenopus laevis oocytes assessed as blockade of diazepam-induced potentiation of GABA-induced chloride current at 10 uM incubated 60 seconds before addition of GABA measured after 30 seconds at holding potential -70 mV by two-microelectrode voltage clamp technique; format: functional, cell-based; details: Oocyte
Outline: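 Oocytes expressing human α1β2γ2L, α2β1γ2L or α5β2γ2L receptors were clamped at −70 mV. Compound at 10 μM was tested against the enhancement of the GABA EC10 response by 1.0 μM diazepam, with 60 s preapplication and 30 s coapplication. The response was expressed as percent potentiation, from 2–3 oocytes.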

[7] = target: T2, GABA A receptor alpha-1/beta-1/gamma-2 (Homo sapiens); experiment: as §3, with “alpha1beta1gamma2L” for “alpha1beta2gamma2L”; format: functional, cell-based; details: Oocyte
Rattus norvegicus [8] = organism: Rattus norvegicus; experiment: Agonist activity at central benzodiazepine receptor in Sprague-Dawley rat cerebrocortical synaptoneurosomes assessed as increase in GABA-induced [36]chloride ion flow after 10 seconds by beta liquid scintillation counting; format: functional; outline: as §1
Mus musculus [9] = experiment: Anxiolytic effect in mouse assessed as increase in time spent in light compartment at 1 mg/kg, po by light/dark box test; format: functional, organism-based; set-up: dose 1 mg/kg
Outline: (§4)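 Male mice were used. Compound was given orally as a suspension in 1% CMC; diazepam was given ip in saline; volume 10 mL/kg. Each mouse was placed in the lit side of a two-compartment light/dark box and observed for 5 min, scoring time in the light and transfers. Groups were compared by ANOVA with Fisher PLSD.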

Mus musculus [10] = experiment: Anxiolytic effect in mouse assessed as increase in time spent in light compartment at 10 mg/kg, po by light/dark box test; format: functional, organism-based; set-up: dose 10 mg/kg; outline: as §4
Mus musculus [11] = experiment: Myorelaxant activity in mouse assessed as motor coordination measuring number of falls at 10 mg/kg, po measured for 30 seconds after 45 mins of compound administration by rotarod test; format: functional, organism-based; set-up: dose 10 mg/kg
Outline: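 In mice, falls from the rotating rod were counted for 30 s after dosing. Compound was given orally in 1% CMC and diazepam ip in saline. Results were compared against saline/CMC controls by ANOVA.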

Mus musculus [12] = experiment: […] activity in mouse assessed as effect on spontaneous motility measuring number of movements on plane board at 10 mg/kg, po after 5 mins by hole-board test relative to CMC-treated control; format: functional, organism-based; set-up: dose 10 mg/kg
Outline: (§5)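 Mice dosed orally in 1% CMC were placed singly on a 16-hole board for 5 min. Photocells counted plane movements (spontaneous motility) and hole explorations. Groups of 12–15 mice were compared with CMC controls.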

Mus musculus [13] = experiment: […] activity in mouse assessed as effect on explorative activity measuring number of inspections at 10 mg/kg, po after 5 mins by hole-board test relative to CMC-treated control; format: functional, organism-based; set-up: dose 10 mg/kg; outline: as §5
Mus musculus [14] = experiment: Antiamnesic activity against scopolamine-induced amnesic effect in mouse assessed as increase in retention latency period at 3 mg/kg, po by passive avoidance test; format: functional, organism-based; set-up: dose 3 mg/kg
Outline: (§6)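 In a mouse passive-avoidance test, oral doses in 1% CMC were tested against amnesia induced by 1.5 mg/kg scopolamine ip. Retention latency was scored and compared with controls by ANOVA.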

Mus musculus [15] = experiment: Antiamnesic activity against scopolamine-induced amnesic effect in mouse at 10 mg/kg, po by passive avoidance test; format: functional, organism-based; set-up: dose 10 mg/kg; outline: as §6

SMILES	Ratio Ki (Bos taurus)	Ratio Ki (Homo sapiens)	Activity (Rattus norvegicus [1])	Activity [2]	Activity [3]	Activity [4]	Activity [5]	Activity (Oocyte)	Activity [6]	Activity [7]	Activity (Rattus norvegicus [8])	Activity (Mus musculus [9])	Activity (Mus musculus [10])	Activity (Mus musculus [11])	Activity (Mus musculus [12])	Activity (Mus musculus [13])	Activity (Mus musculus [14])	Activity (Mus musculus [15])
CCOC(=O)c1ncn2c1CN=C(c1ccc(C)cc1)c1ccccc1-2	0.97	1.1	Active	8%	-4%	0%	8.3%	-22%	Active	Active	–	–	–	–	–	–	–	–
CCOC(=O)c1ncn2c1CN=C(c1ccc(F)cc1)c1cc(F)ccc1-2	1	1.05	–	-13%	12%	-7.5%	6.5%	-16%	Active	Active	Active	Active	Active	inactive	inactive	inactive	Active	Active
